Measurements taken from PubChem BioAssay.
Active and inactive are the calls of the source. Unless noted, no rule for the calls is given here.

What was measured:
[1] = biological target: Pantothenate synthetase (Mycobacterium tuberculosis (strain ATCC 25618 / H37Rv)) (UniProt P9WIL5); assay: Coupled enzyme confirmation of inhibitors against recombinant Mtb PanC (AID 375); details: coupled enzyme assay; at 10 µM, stronger effect = higher value;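 also: 0% = full reaction with vehicle and 100% = no enzyme background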
[2] = Her2 expression decrease, cell viability multiplex – SKBR3 breast tumor cells, AlphaScreen, ATP viability, primary screen (AID 461;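 active = Her2 level under about 52% in both replicate screens, with viability over 70% of control, limit read from the data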;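 as to Her2 level: lower value means less Her2 protein in the cells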;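 as to viability: percent of carrier control wells set as 100% viability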); details: SKBR3 Her2 protein level, 18-24 h, measured here: SKBR3 viability, ATP luminescence, at 10 µM
[3] = biological target: Receptor tyrosine-protein kinase erbB-2 (Homo sapiens) (UniProt P04626); assay: as above; details: 18-24 h, at 10 µM, stronger effect = lower value
[4] = reduced viability of SK-BR-3 breast cancer cells – cell-based, 24 h, human, pilot screen (AID 572;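 active = viability at or below 10% of carrier control in both of two separate runs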;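 also: compound exposure lasted between 18 and 24 h rather than exactly 24 h; 100% = carrier-treated control wells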); details: SK-BR-3 viability, CellTiter-Glo luminescence, at 10 µM, stronger effect = lower value
[5] = HUVEC growth inhibition – cell-based, human, primary screen (AID 575;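 active = viability at or below 30% in both replicate assays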;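 also: 100% = median of untreated cell wells with 0.1% DMSO on each plate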); details: HUVEC proliferation, CellTiter-Glo luminescence, 72 h; at 10 µM; stronger effect = lower value
Procedure, shortened: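 System: primary human umbilical vein endothelial cells; Quantity: 1250 endothelial cells in each well; Buffer or medium: supplemented EBM, 2% fetal bovine serum; Doses: one dose, 10 µM final, 0.1% DMSO; Incubation: 72 h compound incubation; Technique: ATP-based CellTiter-Glo luminescent read; Evaluation: percent of median DMSO-control luminescence; Controls: vehicle and MePR control wells.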

[6] = H69AR cell proliferation blockers – human, duplicate replicates, primary screen (AID 580;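 active = viability at or under a set limit in both replicates, limit being median viability minus 3 SD, cut at about 48% in these data, passing the limit was not always enough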;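 also: 100% = mean luminescence of untreated wells and 0% = no signal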); details: H69AR lung tumor cells viability, ATP luminescence, 72 h; at 10 µM; stronger effect = lower value
[7] = MRP1 drug-resistance reversers in H69AR cells – cell-based, doxorubicin co-treatment, pilot screen (AID 601;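 active = viability loss from added drug above about 55%, and viability with drug at most 40%, in both replicates, limit read from the data, passing the limit was not always enough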); details: CellTiter-Glo, 72 h, at 10 µM; for differential viability (reversal): stronger effect = higher value
[8] = yeast transport mutant growth inhibition pilot in 384-well plates, post-Golgi transport modulator project (AID 636; in the data active = inhibition above about 31%); details: absorbance 615 nm, about 18 h, stronger effect = higher value
[9] = growth suppression of yeast trafficking mutant, preliminary HTS, modulators of trafficking downstream of Golgi apparatus project, 1536-format plate, OD 615 nm (AID 637; in the data active = inhibition above about 30%); details: yeast transport mutant growth, absorbance 615 nm, 18 h; stronger effect = higher value
[10] = H69AR cells + 2 uM doxorubicin, measured here: viability with 2 uM doxorubicin, stronger effect = lower value
[11] = H69AR cells, compound alone cytotoxicity

Sequence of Receptor tyrosine-protein kinase erbB-2 (Homo sapiens) (P04626 whole entry, looked up): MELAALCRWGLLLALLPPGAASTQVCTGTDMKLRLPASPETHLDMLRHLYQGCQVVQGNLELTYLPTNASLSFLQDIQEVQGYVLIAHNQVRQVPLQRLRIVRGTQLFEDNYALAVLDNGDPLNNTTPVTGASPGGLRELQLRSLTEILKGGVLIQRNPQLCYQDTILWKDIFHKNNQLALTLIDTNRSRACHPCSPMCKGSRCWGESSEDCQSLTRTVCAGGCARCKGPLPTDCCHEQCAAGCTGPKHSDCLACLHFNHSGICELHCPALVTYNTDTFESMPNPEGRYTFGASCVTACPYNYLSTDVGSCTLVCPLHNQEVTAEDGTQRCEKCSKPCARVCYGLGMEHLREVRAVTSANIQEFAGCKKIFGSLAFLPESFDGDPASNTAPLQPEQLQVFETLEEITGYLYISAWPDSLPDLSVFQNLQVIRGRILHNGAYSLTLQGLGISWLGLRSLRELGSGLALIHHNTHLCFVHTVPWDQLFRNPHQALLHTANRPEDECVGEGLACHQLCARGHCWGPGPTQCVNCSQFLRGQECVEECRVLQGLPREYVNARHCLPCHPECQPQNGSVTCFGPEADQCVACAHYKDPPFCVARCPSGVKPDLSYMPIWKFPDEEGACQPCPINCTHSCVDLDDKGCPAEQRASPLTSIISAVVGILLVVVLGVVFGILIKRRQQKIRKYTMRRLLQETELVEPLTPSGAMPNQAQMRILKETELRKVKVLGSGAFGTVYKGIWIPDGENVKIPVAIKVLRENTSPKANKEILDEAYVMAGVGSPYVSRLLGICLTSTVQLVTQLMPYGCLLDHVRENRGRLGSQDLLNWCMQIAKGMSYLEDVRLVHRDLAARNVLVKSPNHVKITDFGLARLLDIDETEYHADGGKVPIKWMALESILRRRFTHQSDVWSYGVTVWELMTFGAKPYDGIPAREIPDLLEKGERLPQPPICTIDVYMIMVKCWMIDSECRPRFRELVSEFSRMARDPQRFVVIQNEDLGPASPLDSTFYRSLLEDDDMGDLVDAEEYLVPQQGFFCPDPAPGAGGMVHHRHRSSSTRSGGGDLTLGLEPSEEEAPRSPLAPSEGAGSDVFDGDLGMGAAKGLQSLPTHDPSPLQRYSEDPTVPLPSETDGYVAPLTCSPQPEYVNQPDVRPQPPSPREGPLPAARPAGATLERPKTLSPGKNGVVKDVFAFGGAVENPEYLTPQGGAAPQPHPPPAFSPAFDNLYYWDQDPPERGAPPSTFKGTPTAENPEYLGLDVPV
Sequence of Pantothenate synthetase (Mycobacterium tuberculosis (strain ATCC 25618 / H37Rv)) (P9WIL5 whole entry, looked up): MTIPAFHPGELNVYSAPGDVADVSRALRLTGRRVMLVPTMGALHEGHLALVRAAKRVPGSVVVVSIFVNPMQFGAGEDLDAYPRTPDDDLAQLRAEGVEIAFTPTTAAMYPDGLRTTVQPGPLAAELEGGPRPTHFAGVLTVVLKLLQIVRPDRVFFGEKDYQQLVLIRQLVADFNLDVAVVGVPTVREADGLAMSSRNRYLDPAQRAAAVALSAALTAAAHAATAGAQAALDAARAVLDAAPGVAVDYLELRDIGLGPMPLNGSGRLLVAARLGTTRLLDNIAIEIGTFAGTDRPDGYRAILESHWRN

Q: With `CC12CCCCC1=[N+]([O-])CN2O` (stereo not drawn) as the molecule, how does the inhibition [1] read?
A: 5% (inactive)

Q: And the viability [2]?
A: 102%

Q: What about the Her2 level [3] of the same molecule?
A: 112% (inactive)

Q: What about the viability [4] of the same molecule?
A: 102% (inactive)

Q: What about the viability [5] of the same molecule?
A: 109% (inactive)

Q: And the viability [6]?
A: 105% (inactive)

Q: What about the differential viability (reversal) ([7]; H69AR cells + 2 uM doxorubicin) of the same molecule?
A: 15.9% (inactive)

Q: And the viability [7, 10]?
A: 89.4%

Q: And the viability [7, 11]?
A: 105%

Q: And the inhibition [8]?
A: -1.33% (inactive)

Q: And the inhibition [9]?
A: 8.71% (inactive)

Q: For `Cc1cnn(C2CCN(C)CC2)c1N`, which inhibition [1] is on record?
A: 0% (inactive)

Q: And the viability [2]?
A: 97%

Q: What about the Her2 level [3] of the same molecule?
A: 96.5% (inactive)

Q: And the viability [4]?
A: 97% (inactive)

Q: What about the viability [5] of the same molecule?
A: 102% (inactive)

Q: What about the viability [6] of the same molecule?
A: 104% (inactive)

Q: What about the differential viability (reversal) ([7]; H69AR cells + 2 uM doxorubicin) of the same molecule?
A: 5.52% (inactive)

Q: What about the viability [7, 10] of the same molecule?
A: 98.4%

Q: What about the viability [7, 11] of the same molecule?
A: 104%

Q: What about the inhibition [8] of the same molecule?
A: 0.14% (inactive)

Q: And the inhibition [9]?
A: -5.41% (inactive)

Q: With `CN(C)[C@@H]1C(=O)C(C(N)=O)=C(O)[C@@]2(O)C(=O)C3=C(O)c4c(O)ccc(Cl)c4[C@@](C)(O)C3C[C@@H]12` (stereo partly drawn) as the molecule, how does the inhibition [1] read?
A: 1% (inactive)

Q: What about the viability [2] of the same molecule?
A: 119%

Q: What about the Her2 level [3] of the same molecule?
A: 104% (inactive)

Q: And the viability [4]?
A: 119% (inactive)

Q: What about the viability [5] of the same molecule?
A: 104% (inactive)

Q: What about the viability [6] of the same molecule?
A: 96.8% (inactive)

Q: And the differential viability (reversal) ([7]; H69AR cells + 2 uM doxorubicin)?
A: 2.32% (inactive)

Q: And the viability [7, 10]?
A: 94.5%

Q: And the viability [7, 11]?
A: 96.8%

Q: Which inhibition [1] does the source give for `CCN1c2nc3c(C)cccn3c(=O)c2CC2(C(=O)N(C)C(=O)N(C)C2=O)C1C` (stereo not drawn) here?
A: 0% (inactive)

Q: What about the viability [2] of the same molecule?
A: 101%

Q: And the Her2 level [3]?
A: 94.5% (inactive)

Q: What about the viability [4] of the same molecule?
A: 101% (inactive)

Q: What about the viability [5] of the same molecule?
A: 88.9% (inactive)

Q: And the viability [6]?
A: 91.4% (inactive)

Q: What about the differential viability (reversal) ([7]; H69AR cells + 2 uM doxorubicin) of the same molecule?
A: 4.38% (inactive)

Q: And the viability [7, 10]?
A: 87%

Q: What about the viability [7, 11] of the same molecule?
A: 91.4%

Q: What about the inhibition [8] of the same molecule?
A: -4.59% (inactive)

Q: And the inhibition [9]?
A: -2.13% (inactive)

Q: With `C=CCn1c(O)c(C=NCCN(C)C)c(=O)[nH]c1=O` as the molecule, how does the inhibition [1] read?
A: 0% (inactive)

Q: And the viability [2]?
A: 97.5%

Q: What about the Her2 level [3] of the same molecule?
A: 108% (inactive)

Q: What about the viability [4] of the same molecule?
A: 97.5% (inactive)

Q: What about the viability [5] of the same molecule?
A: 110% (inactive)

Q: And the viability [6]?
A: 97.2% (inactive)

Q: And the differential viability (reversal) ([7]; H69AR cells + 2 uM doxorubicin)?
A: 3.12% (inactive)

Q: What about the viability [7, 10] of the same molecule?
A: 94.1%

Q: And the viability [7, 11]?
A: 97.2%

Q: And the inhibition [8]?
A: -0.39% (inactive)

Q: What about the inhibition [9] of the same molecule?
A: -0.98% (inactive)
